Assays:
Liver microsomes = experiment: Intrinsic clearance in human liver microsomes; format: ADME, Microsome
In short: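 Metabolic depletion in pooled human liver microsomes (0.1 mg/mL protein), substrate 0.3 μmol/L, final DMSO 0.01%. Matrix: 100 mmol/L phosphate pH 7.4 with 0.1 mmol/L EDTA. Reaction started with an NADPH-generating system (β-NADP+, G6P, MgCl2, G6PDH) and run at 37 °C for 0 and 15 min. Quenched with acetonitrile/methanol plus internal standard; analysed by LC/MS/MS.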

[1] = Tmax in Sprague-Dawley rat at 10 mg/kg, po; format: ADME, organism-based; design: dose 10 mg/kg, route oral; details: in vivo
In short: (§1)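 Fasted male Sprague-Dawley rats, n = 3 per route. IV dose 3 mg/kg from a 3 mg/mL solution in 1% ethanol–0.1 mol/L HCl–glucose. PO dose 10 mg/kg from a 2 mg/mL solution in 5% ethanol–0.1 mol/L HCl–glucose. Jugular blood sampled at 0.083 (iv only), 0.25, 0.5, 1, 2, 4, 6 and 8 h. Plasma deproteinized with acetonitrile plus internal standard, quantified by LC/MS/MS. Mean ± SEM of three animals.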

[2] = Cmax in Sprague-Dawley rat at 10 mg/kg, po; format: ADME, organism-based; design: dose 10 mg/kg, route oral; details: in vivo; in short: as §1
[3] = AUC in Sprague-Dawley rat at 10 mg/kg, po; format: ADME, organism-based; design: dose 10 mg/kg, route oral; details: plasma; in short: as §1
[4] = AUC in Sprague-Dawley rat at 3 mg/kg, iv; format: ADME, organism-based; design: dose 3 mg/kg, route intravenous; details: plasma; in short: as §1
[5] = Oral bioavailability in Sprague-Dawley rat at 10 mg/kg; format: ADME, organism-based; details: in vivo; in short: as §1
[6] = Half life in Sprague-Dawley rat at 3 mg/kg, iv; format: ADME, organism-based; design: dose 3 mg/kg, route intravenous; details: in vivo; in short: as §1
[7] = Volume of distribution at steady state in Sprague-Dawley rat at 3 mg/kg, iv; format: ADME, organism-based; design: dose 3 mg/kg, route intravenous; details: in vivo, read-out: Vdss; in short: as §1
[8] = Plasma clearance in Sprague-Dawley rat at 3 mg/kg, iv; format: ADME, organism-based; design: dose 3 mg/kg, route intravenous; in short: as §1

intrinsic clearance (Liver microsomes) | SMILES | also measured
550 µL/min/mg | COCc1cc(OC)c(-c2csc3c(N(CC4CC4)CC4(F)CCOCC4)c(OC)nn23)c(OC)c1 | 
550 µL/min/mg | COCc1cc(OC)c(-c2csc3c(N(CC4CC4)CC4CCCOC4)c(OC)nn23)c(OC)c1 (configuration not stated) | 
960 µL/min/mg | COCCN(CC1CC1)c1c(OC)nn2c(-c3c(OC)cc(COC)cc3OC)csc12 | 
180 µL/min/mg | COCc1cc(OC)c(-c2csc3c(N(CC4CC4)C4CCOCC4)c(OC)nn23)c(OC)c1 | 
200 µL/min/mg | CCN(c1c(OC)nn2c(-c3c(OC)cc(COC)cc3OC)csc12)C1CCOCC1 | 
340 µL/min/mg | CCCN(c1c(OC)nn2c(-c3c(OC)cc(COCC)cc3OC)csc12)C1CCOCC1 | 
150 µL/min/mg | CCCCN(c1c(OC)nn2c(-c3c(OC)cc(C#N)cc3OC)csc12)C1CCOCC1 | 

The next lines start with the molecule.

SMILES | intrinsic clearance (Liver microsomes) | also measured
COCc1cc(OC)c(-c2csc3c(N(CC4CCOCC4)CC4CC4)c(OC)nn23)c(OC)c1 | 460 µL/min/mg | 
COCc1cc(OC)c(-c2csc3c(N(CC4CC4)CC4CCCCO4)c(OC)nn23)c(OC)c1 (configuration not stated) | 870 µL/min/mg | 
COCc1cc(OC)c(-c2csc3c(N(CC4CC4)CC4CCOC4)c(OC)nn23)c(OC)c1 (configuration not stated) | 530 µL/min/mg | 
COCc1cc(OC)c(-c2csc3c(N(CC4CC4)CC4CCCO4)c(OC)nn23)c(OC)c1 (configuration not stated) | 1020 µL/min/mg | 
CCCN(c1c(OC)nn2c(-c3c(OC)cc(COC)cc3OC)csc12)C1CCOCC1 | 220 µL/min/mg | 
COCc1cc(OC)c(-c2csc3c(N(CCC4CC4)C4CCOCC4)c(OC)nn23)c(OC)c1 | 180 µL/min/mg | 
CCCCN(c1c(OC)nn2c(-c3c(OC)cc(COC)cc3OC)csc12)C1CCOCC1 | 200 µL/min/mg | 
COCc1cc(OC)c(-c2csc3c(N(C(C)C)C4CCOCC4)c(OC)nn23)c(OC)c1 | 670 µL/min/mg | 
COCc1cc(OC)c(-c2csc3c(N(CC(C)C)C4CCOCC4)c(OC)nn23)c(OC)c1 | 360 µL/min/mg | 
CCCN(c1c(OC)nn2c(-c3c(OC)cc(C#N)cc3OC)csc12)C1CCOCC1 | 150 µL/min/mg | 
CCCN(c1c(OC)nn2c(-c3c(Cl)cc(COC)cc3OC)csc12)C1CCOCC1 | 370 µL/min/mg | 
CCCCN(c1c(OC)nn2c(-c3c(OC)cc(COCC)cc3OC)csc12)C1CCOCC1 | 220 µL/min/mg | Tmax [1]: 0.5 h; Cmax [2]: 540 ng/mL; AUC [3]: 1240 ng·h/mL; AUC [4]: 1580 ng·h/mL; bioavailability [5]: 23%; half-life [6]: 5.2 h; Vd [7]: 6.32 L/kg; clearance [8]: 32.2 mL/min/kg

Reference: ChEMBL document CHEMBL2177001, “Design, synthesis, and structure-activity relationships of novel pyrazolo[5,1-b]thiazole derivatives as potent and orally active corticotropin-releasing factor 1 receptor antagonists” (J Med Chem, 2012)
